Type in all cases: functional
The test system of test [1] is Mus musculus. The experiment in a line: Antitumor activity was evaluated as percent increase in life span in BDF1 mice (six mice per group) implanted intraperitoneally with P-388 leukemia cells (10e6 )at a dose of 100 mg/Kg,. The note with it: P388, ip. In a few lines:
(§1)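 Male BDF1 mice (average weight 23 g) implanted ip with 10^6 P-388 cells on day 0. Treatment in sterile 0.9% saline given ip daily for 9 days starting 24 h after implantation; saline-only controls. Animals observed up to 60 days. Median survival of treated (T) vs controls (C) expressed as %ILS = (T/C − 1) × 100; significance at P < 0.05.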

The subject of test [2] is Mus musculus. The experiment in a line: Antitumor activity was evaluated as percent increase in life span in BDF1 mice (six mice per group) implanted intraperitoneally with P-388 leukemia cells (10e6 )at a dose of 300 mg/Kg,. Conditions: P388, ip. In a few lines:
as §1

The test system of test [3] is Mus musculus. As to the kind of experiment: Antitumor activity was evaluated as percent increase in life span in BDF1 mice (six mice per group) implanted intraperitoneally with P-388 leukemia cells (10e6 )at a dose of 500 mg/Kg,. The note with it: P388, ip. In short, it runs like this:
as §1

Test [4] relates to Mus musculus. As to the kind of experiment: Antitumor activity was evaluated as median survival time in BDF1 mice (six mice per group) implanted intraperitoneally with P-388 leukemia cells (10e6 )at a dose of 300 mg/Kg,. In short, it runs like this:
(§2)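 Male BDF1 mice (average weight 23 g) inoculated ip with 10^6 P-388 leukemia cells on day 0; leukemia maintained by weekly ip passage in female DBA/2 mice. Compound in sterile 0.9% saline given ip once daily for 9 consecutive days starting 24 h after implantation; controls received saline alone. Animals observed for 60 days or until death; median survival time recorded.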

Test [5] has as its system Mus musculus. The experiment in a line: Antitumor activity was evaluated as median survival time in BDF1 mice (six mice per group) implanted intraperitoneally with P-388 leukemia cells (10e6 )at a dose of 500 mg/Kg,. In short, it runs like this: as §2
The test system of test [6] is Mus musculus. As to the kind of experiment: Antitumor activity was evaluated as median survival time in BDF1 mice (six mice per group) implanted intraperitoneally with P-388 leukemia cells (10e6 )at a dose of 100 mg/Kg,. In a few lines:
as §2

The subject of test [7] is Mus musculus. The experiment in a line: Antitumor activity was evaluated as percent increase in life span in BDF1 mice (six mice per group) implanted intraperitoneally with P-388 leukemia cells (10e6 )at a dose of 600 mg/Kg,. The note with it: P388, ip. In short, it runs like this: as §1
In test [8] the test system is Mus musculus. The experiment in a line: Antitumor activity was evaluated as median survival time in BDF1 mice (six mice per group) implanted intraperitoneally with P-388 leukemia cells (10e6 )at a dose of 600 mg/Kg,. In short, it runs like this: as §2

The source of these data is ChEMBL document CHEMBL1123076, “Synthesis and biological evaluation of 9-[5'-(2-oxo-1,3,2-oxazaphosphorinan-2-yl)-beta-D-arabinosyl]ade nine and 9-[5'-(2-oxo-1,3,2-dioxaphosphorinan-2-yl)-beta-D-arabinosyl]ade nine: potential neutral precursors of 9-[beta-D-arabinofuranosyl]adenine 5'-monophosphate” (1985).

For the compound `Nc1ncnc2c1ncn2C1O[C@H](COP2(=O)NCCCO2)[C@@H](O)[C@@H]1O` (stereo not given in full), the ILS at 100 mg/kg in test [1] was 33%. Also, the ILS at 300 mg/kg in test [2] worked out at 33%. Besides, the ILS at 500 mg/kg in test [3] is -11%. Further, the results for the MST in test [4], in test [5] and in test [6] were 12 days, 8 days and 12 days, respectively.

As to `Nc1ncnc2c1ncn2[C@@H]1O[C@H](CO)[C@@H](O)[C@H]1O` [ADENOSINE], the ILS at 600 mg/kg in test [7] is 33%. The compound further displayed an MST in test [8] of 12 days.

`Nc1ncnc2c1ncn2C1O[C@H](COP2(=O)OCCCO2)[C@@H](O)[C@@H]1O` (stereo not given in full): the ILS at 100 mg/kg in test [1] was found to be 0%. The MST in test [6] amounted to 9 days.
